RGS4 act: RGS4 potentiation or activation. hit rate 0.92% among 310,000. B-score at 10 µM. HEK293 M3R/inducible RGS4, carbachol calcium flux Fluo4; stronger effect = lower value;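 active = B-score of the integrated calcium signal more than 4 SD below the library mean, with starting fluorescence not abnormally high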;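 also: negative B-score means reduced calcium response which marks RGS4 activation or potentiation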
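test system = HEK293 cells with stable M3R and inducible RGS4 | schedule = recording 10 s baseline at 1 Hz, 100 s post-agonist | technique = Fluo4-AM (2 µM) calcium-flux fluorescence, kinetic read | measure = Agonist-evoked peak-minus-minimum fluorescence over baseline, integrated ratio, B score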
MrgX1 agonist: agonists of human MrgX1 receptor. hit rate 0.44% among 310,000. B-score at 10 µM. MrgX1-HEK293 cells, Fluo-4 calcium fluorescence, agonist mode; stronger effect = higher value;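 active = calcium response B-score plate-corrected fluorescence ratio at least 3 library SD, with starting fluorescence B-score inside 5 SD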
Target sequence (Q96LB2 whole entry, looked up): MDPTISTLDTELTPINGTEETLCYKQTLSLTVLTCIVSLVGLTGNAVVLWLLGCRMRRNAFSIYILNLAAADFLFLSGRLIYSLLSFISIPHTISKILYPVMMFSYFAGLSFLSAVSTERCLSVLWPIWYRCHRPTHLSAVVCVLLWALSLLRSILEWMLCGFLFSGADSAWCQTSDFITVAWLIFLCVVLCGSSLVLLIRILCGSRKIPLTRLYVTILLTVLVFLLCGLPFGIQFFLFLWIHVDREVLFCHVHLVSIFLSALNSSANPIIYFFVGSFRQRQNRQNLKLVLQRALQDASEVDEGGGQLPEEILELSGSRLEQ
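Material: MrgX1-expressing HEK293 cells / Dosing: compound as first of three additions / Incubation: overnight seeding, then 1 h dark dye loading / Signal: Fluo-4 NW calcium fluorescence / Evaluation: B-scored fluorescence response ratio / Benchmarks: positive and negative control wells on each plate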
Kir21 inh: blocks the mouse Kir2.1 inward-rectifier potassium channel; P35561; HEK293-Kir2.1, FluxOR thallium flux fluorescence; stronger effect = lower value; B-score at 10 µM; hit rate 0.85% among 310,000;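 active = fluorescence ratio B-score at or below minus 3 SD of library scores, with starting-brightness B-score within 2 SD, cut at about -4.2 in these data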;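 also: channel flux triggered by added potassium and thallium sulfate stimulus; B-score of peak minus minimum fluorescence over baseline after thallium stimulus; more negative B-score means stronger Kir2.1 block with less thallium influx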
MrgX1 allo act: human MrgX1 positive allosteric modulation, primary screen | Q96LB2 | MrgX1-HEK293, Fluo-4 calcium flux, FDSS; stronger effect = higher value | B-score at 10 µM | hit rate 0.63% among 310,000 | AID 588675;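 active = plate-corrected calcium response at least 3 library SD above typical, normal starting fluorescence, not activating the receptor alone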;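 also: compound read alongside a low EC10 to EC30 dose of BAM8-22 agonist; peak minus trough fluorescence over baseline measured at the second addition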
MrgX1 antagonist: antagonists of human MrgX1 receptor; B-score at 10 µM; hit rate 1.3% among 310,000; Q96LB2; MRGX1-HEK293 calcium flux, Fluo-4, BAM8-22 antagonism; stronger effect = lower value;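 active = calcium-response B-score plate-corrected more than 3 library SD below zero, starting fluorescence within 5 deviations, no agonist response on first addition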;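 also: peak minus trough fluorescence over baseline after final BAM8-22 challenge near maximal dose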
RGS4 block: inhibitors of human RGS4 | HEK293 M3R/RGS4 inducible, Fluo-4 calcium flux; stronger effect = higher value; triggered by carbachol at its EC20 | P49798 | B-score at 10 µM | AID 463165 | hit rate 0.45% among 310,000;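 active = B-score, a plate-corrected calcium signal, over three deviations above library mean, with baseline fluorescence within five deviations of library mean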;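 also: RGS4 expression induced by doxycycline in cells with stable M3 receptor; B-score is computed from the integrated fluorescence ratio over baseline after carbachol; higher B-score means a larger calcium signal and so more RGS4 inhibition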
Target sequence (P49798 whole entry, looked up): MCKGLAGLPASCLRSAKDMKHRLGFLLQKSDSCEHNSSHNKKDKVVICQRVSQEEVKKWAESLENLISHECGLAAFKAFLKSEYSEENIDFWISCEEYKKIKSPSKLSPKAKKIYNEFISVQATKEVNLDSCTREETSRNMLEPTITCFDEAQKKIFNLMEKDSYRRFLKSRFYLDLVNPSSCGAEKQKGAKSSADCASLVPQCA
MrgX1 antag conf: reconfirmed antagonist of human MrgX1 receptor signaling; MrgX1-HEK293, BAM8-22 calcium flux, Fluo-4; stronger effect = lower value; hit rate 19% among 2,300; shares compounds with MrgX1 antagonist; remaining BAM8-22 calcium response % of control (stronger effect = lower value), % at 10 µM; AID 602420;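 active = remaining agonist calcium response no higher than 100% minus 3 SD of agonist-only control wells, with starting fluorescence near control levels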;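 also: agonist BAM8-22 given at a near maximal EC90 to ECmax level; peak minus minimum fluorescence divided by baseline after agonist addition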
HEK293 Ca flux: counter-screen for MrgX1 antagonists: effect in parental HEK293 cells; shares compounds with MrgX1 antagonist; Fluo-4 calcium fluorescence, FDSS; fluorescence ratio F(max-min)/F0 at 10 µM; hit rate 2% among 4,000;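 active = duplicate-averaged calcium fluorescence ratio at least three times the standard deviation of buffer wells, a nonspecific response in parental cells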
HEK293 Ca counter: MrgX1 allosteric activator counter-screen hit in parental HEK293 cells | parental HEK293 calcium flux, Fluo-4 fluorescence ratio; stronger effect = higher value | fluorescence ratio F(max-min)/F0 at 10 µM | AID 624114 | shares compounds with MrgX1 antagonist | hit rate 0.4% among 4,000;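 active = calcium fluorescence ratio, averaged over duplicates, at least 3 SD of the buffer-well ratio, meaning a nonspecific response in receptor-free cells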;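 also: untransfected parental HEK293 lacking MrgX1 used as counterscreen for MrgX1 allosteric activators; fluorescence change taken during the second addition on a kinetic imager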
HEK293 Ca cntr2: activity in parental HEK293 cells lacking MrgX1 receptor. shares compounds with MrgX1 antagonist. Fluo-4 calcium fluorescence (FDSS); stronger effect = higher value. fluorescence ratio F(max-min)/F0 at 10 µM. hit rate 8.7% among 4,000. AID 624115;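 active = calcium fluorescence ratio at least three times the spread of buffer wells, meaning a non-specific response in parental cells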
* marks the source's active call; other numbers are inactive results; i = inactive; . = no result given. This is a sample that favours compounds with a hit; in the whole collection about 4.1% have one here.

SMILES	RGS4 act	MrgX1 agonist	Kir21 inh	MrgX1 allo act	MrgX1 antagonist	RGS4 block	MrgX1 antag conf	HEK293 Ca flux	HEK293 Ca counter	HEK293 Ca cntr2
CCN1CCN(CC(=O)N2c3ccccc3Sc3ccccc32)CC1	i	i	-1.1	i	-5.1*	i	i	i	i	i
COc1ccccc1C(=O)N1C(CC(=O)Nc2cc(Cl)ccc2C)C(=O)NC2CCCCC21 (centres undefined)	i	i	0.49	i	-4.7*	i	i	i	i	i
Cc1nn(-c2ccccc2)c2[nH]c(=O)c(CNCc3ccc4c(c3)OCO4)cc12	i	i	0.82	i	i	i	.	.	.	.
O=C(COC(=O)c1cccnc1Nc1ccccc1F)NCCN1C(=O)CSC1=O	i	i	-0.11	i	-12*	i	i	i	i	i
CN(C)CCNC(=O)c1onc(CSc2ccc(F)cc2)c1C(=O)NCCN(C)C	i	i	0.7	i	i	i	.	.	.	.
Clc1ccc(COc2ccccn2)c(Cl)c1	i	i	0.67	i	i	i	.	.	.	.
Nc1nc(CCl)nc(Nc2ccccc2)n1	i	i	0	i	i	i	.	.	.	.
CN(C)S(=O)(=O)c1ccc(S(=O)(=O)N2CCCC(C(=O)NC3CC3)C2)cc1 (centres undefined)	i	i	0.01	i	i	i	.	.	.	.
O=C(CN(Cc1ccccc1)S(=O)(=O)c1ccc(Br)cc1)N/N=C/c1ccccc1C(=O)O	i	i	-0.35	i	i	i	.	.	.	.
CN(C)CCNC(=O)c1cccc(S(=O)(=O)Nc2ccc(F)cc2)c1	i	i	-2	i	i	i	.	.	.	.
COc1cc2cc(C(=O)O)[nH]c2c(OC)c1OC	i	i	-0.11	i	-5.7*	i	i	i	i	i
Cc1cc(C)c(OCC(=O)Nc2ccccc2N2CCCCC2)c(C)c1	i	i	0.85	i	i	i	.	.	.	.
O=c1cc(Cc2ccccc2)[nH]c(=S)[nH]1	i	i	-0.26	i	-5*	i	i	i	i	i
COc1ccccc1NC(=O)Cc1noc(CSc2nnc(N)s2)n1	i	i	-1.4	i	-7.7*	i	i	i	i	i
CC(C)OC(=O)CC(=O)CSc1nc2c(cc1C#N)CCC2	i	i	-1.8	i	i	i	.	.	.	.
CCOC(=O)N1CCN(S(=O)(=O)c2c[nH]c(C(=O)OC)c2)CC1	i	i	1	i	i	i	.	.	.	.
Cc1ccc(Nc2nc(NCCO)c3ccccc3n2)cc1C	i	i	-6.9*	i	-6.1*	i	78%*	i	i	i
O=c1n(-c2ccccc2)c(=O)n2n1CCCC2	i	i	2	i	i	i	.	.	.	.
Cc1oc(CC(C)C)c(CN)c1C(=O)O	i	i	-0.15	i	-4.6*	i	i	i	i	i
CCC(=O)Nc1ccc(S(=O)(=O)N2CCc3ccccc3C2)cc1	i	i	0.85	i	-7.9*	i	i	i	i	i
CCOC(=O)c1sc(NC(=O)CSc2nnc(C)s2)c(C(=O)OCC)c1C	i	i	0.24	i	i	i	.	.	.	.
Cc1ccc(-n2nc(C)c3c2OC(N)=C(C#N)C3c2ccncc2)cc1 (centres undefined)	i	i	-0.66	i	i	i	.	.	.	.
O=C(NCCOC(=O)c1cccs1)c1cccnc1	i	i	-0.11	i	-7.8*	i	i	i	i	i
CCOc1ccc(NC(=O)c2ccc(NC(=S)NC3CC3)cc2)cc1	i	i	-1.4	i	i	i	.	.	.	.
Cc1cc(C)n(-c2ccc(C(=O)Oc3ccc4c(c3)OCO4)cc2)n1	i	i	0.88	i	-6.7*	i	i	i	i	i
SMILES	RGS4 act	MrgX1 agonist	Kir21 inh	MrgX1 allo act	MrgX1 antagonist	RGS4 block	MrgX1 antag conf	HEK293 Ca flux	HEK293 Ca counter	HEK293 Ca cntr2
CC1CCCN(C(=O)c2cn(-c3ccccc3)nc2-c2cccnc2)C1 (centres undefined)	i	i	-1.9	i	-6.8*	i	i	i	i	i
Cc1ccc(N/C=C/C(=O)c2ccccc2)cc1Br	i	i	1.4	i	i	i	.	.	.	.
O=C(N/N=C/c1cccc2nccnc12)c1ccccc1O	i	i	0.12	i	i	i	.	.	.	.
COc1ccc(NC(=O)CN(C)C(=O)c2cccc3ccccc23)cc1	i	i	0.49	i	i	i	.	.	.	.
COc1ccc(N=Cc2cc3c(cc2O)OC(N)=C(C#N)C3c2ccccc2)cc1 (centres undefined)	i	i	0.01	i	-5.9*	i	i	i	i	i
CC(=O)Nc1ccc(NCN2C(=O)C3C4CCC(C4)C3C2=O)cc1 (centres undefined)	i	i	-0.09	i	i	i	.	.	.	.
COc1ccc(NC(=O)CSc2nnc3c4c(nc(-c5ccccc5)n23)CC(C)(C)OC4)cc1	i	i	0.09	i	-7.2*	i	i	i	i	i
CN(C)Cc1nc2c(c(=O)[nH]1)C(C)(C)Cc1ccccc1-2	i	i	0	i	i	i	.	.	.	.
CC(C(=O)N=c1sc2ccccc2n1C)N1C(=O)C2CC=CCC2C1=O (centres undefined)	i	i	0.78	i	-4.7*	i	i	i	i	i
O=C(CC(NC(=O)c1ccccc1Cl)c1ccccc1)NC1=NCCS1 (centres undefined)	i	i	-2.5	i	-6.6*	i	i	i	i	i
Clc1ccc2nnnc(-c3ccccc3)c2c1	i	i	-0.23	i	-4.6*	i	i	i	i	i
Cc1ccc(C(=O)N/N=C/c2ccc(OC(=O)c3ccccc3Cl)cc2)cn1	i	i	-0.29	i	i	i	.	.	.	.
Cn1c(=O)n(Cc2ccc(Br)cc2)c2ccccc21	i	i	0.06	i	-9.3*	i	i	i	i	i

Source: PubChem (Johns Hopkins Ion Channel Center)
